Compound activity as filed in PubChem.
XiGFP reactiv = activators of inactive X chromosome reactivation, primary screen, imaging, XiGFP fibroblasts, GFP high-content imaging, set 2 | XiGFP mouse fibroblasts, % GFP-positive cells imaging, 3 d; cells co-treated with 5-aza-dC sensitizer; scaled so ellipticine positive control = 100% | activation, % at 7.58 µM | actives 0.055% (n = 360,000) | AID 743238, 2013;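 active = mean normalized replicate activation at least 10% and every replicate at or above 10%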;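 also: 0% = median of on-plate neutral control wells and 100% = ellipticine 6 µM median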
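Assay system – SV40-immortalized XiGFP fibroblast cells, line 68-5-11 · Buffer or medium – DMEM supplemented with 5-aza-dC as sensitizing agent · Dosing – one concentration, pinned · Benchmarks – positive control ellipticine, 6 µM final · Times – 3 days compound exposure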
MIN6 prolif = inducers of MIN6 beta-cell proliferation, primary screen, ATP luminescence, uHTS; MIN6 cells proliferation, ATPlite luminescence, 48 h; cells starved in 0.2% serum; 100% = growth in 10% serum; proliferation, % at 10 µM; actives 0.29% (n = 330,000); AID 2380, 2010;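 active = compounds whose signal lies at least 3.5 SD above the mean of all wells on their plate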;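 also: 0% = DMSO-treated cells in low-serum medium and 100% = 10% serum control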
NTR1 agonist = agonists of human NTR1, primary screen, imaging, U2OS cells, beta-arrestin-GFP, high content | actives 0.17% (n = 330,000) | AID 493036, 2011 | activation, % at 20 µM | Neurotensin receptor type 1 (Homo sapiens), P30989 | NTR1-U2OS beta-arrestin-GFP spot imaging, agonist mode;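 active = activation at or above 40% of the spot to cytoplasm intensity ratio, with at least 20 cells analyzed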;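 also: 0% = DMSO without peptide and 100% = 100 nM NTR1 peptide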
Target sequence (P30989 whole entry, looked up): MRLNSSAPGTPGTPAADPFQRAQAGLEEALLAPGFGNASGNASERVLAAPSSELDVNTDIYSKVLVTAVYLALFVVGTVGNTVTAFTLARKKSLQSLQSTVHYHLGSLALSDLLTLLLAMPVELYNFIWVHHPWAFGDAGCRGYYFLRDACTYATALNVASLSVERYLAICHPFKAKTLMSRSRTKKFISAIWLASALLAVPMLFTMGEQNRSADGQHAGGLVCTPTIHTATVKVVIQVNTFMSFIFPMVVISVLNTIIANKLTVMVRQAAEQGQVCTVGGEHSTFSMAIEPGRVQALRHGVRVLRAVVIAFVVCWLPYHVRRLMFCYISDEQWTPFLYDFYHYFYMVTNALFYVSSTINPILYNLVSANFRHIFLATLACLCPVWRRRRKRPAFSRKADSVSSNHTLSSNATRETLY
V-ATPase pH = regulators of yeast V-ATPase proton pumping, primary screen, pHLuorin cytosolic pH fluorescence | actives 0.37% (n = 350,000) | response, % at 10 µM | AID 504577, 2011 | S. cerevisiae; in the data active = response mostly above about 7.3%, no sharp cut-off; inactive = mostly below about 5.4%; also: actives read high
T cell HTS = modulators of CD8 T cell-vesicle binding, primary screen, mouse 2C CD8+ T cells, flow cytometry | 2C CD8+ T cell-vesicle binding; hits give low values | response (vesicle binding), % at 7 µM | actives 0.068% (n = 330,000) | AID 2052, 2009;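 active = response, share of CD8 T cells binding vesicles, and their 90th percentile fluorescence all below set limits, cut at about 80% in these data, passing the limit was not always enough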;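 also: values below 100% mean blocked vesicle binding to the CD8+ T cells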
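Material: murine 2C transgenic CD8+ T lymphocytes / Also added: QL9-peptide-loaded Drosophila micro-vesicles bearing Ld, ICAM-1 and B7-1 / Schedule: binding step 1.5 h, 37 °C, antibody labelling 20 min, ice / Signal: flow cytometry, PE anti-B7-1 (FL2) versus Alexa647 anti-CD8 (FL8), PFA-fixed / Evaluation: percent CD8+ FL2 mean versus row control / Benchmarks: naked versus QL9-loaded vesicles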
Arrestin-AP2 inh = inhibitors of beta-arrestin/AP2 binding, primary screen, biochemical, GPCR trafficking, flow cytometry | beta-arrestin 1 C-terminal peptide binding to AP2 beta2-adaptin appendage (human) | FITC-arrestin peptide / GST-AP2 beads; AP2 beta2 appendage carries R879A mutation | inhibition, % at 10 µM | actives 0.31% (n = 340,000);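 active = inhibition above a set limit, near 3 SD of compounds lacking own fluorescence, cut at about 54% in these data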;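 also: plate controls were DMSO wells for no effect and 5 µM unlabelled arrestin peptide for full effect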
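Material – GST-tagged AP2 beta2-adaptin appendage (R879A) on 4 µm glutathione beads · Probe or stimulus – fluorescein-tagged arrestin peptide at 50 nM final · Timing – 12 min plus 1 h, RT · Detection – bead flow cytometry, FITC channel · Read-out basis – inhibition as reduced fluorescein signal on beads, percent · Medium – PBS plus Tween 20 (0.05%) and BSA (0.1%)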
V-ATPase pH SP = yeast V-ATPase proton pumping modulators, confirmation, S. cerevisiae, pH-sensitive GFP, second cherry-pick. response, % at 10 µM. S. cerevisiae pHLuorin cytosolic pH, V-ATPase proton transport. actives 2% (n = 980). AID 602197, 2012. shares compounds with V-ATPase pH; in the data active = response above about 24%;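 also: plate controls were vehicle wells for no effect and positive control wells for full effect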
Active calls of the source: *; i = inactive; nt = not tested or not shown. Shown are actives, neighbours in structure and some others; about 0.89% of the full set was active somewhere.

SMILES	XiGFP reactiv	MIN6 prolif	NTR1 agonist	V-ATPase pH	T cell HTS	Arrestin-AP2 inh	V-ATPase pH SP
Cc1ccc(N=Nc2c(N)nn3c(C)cc(C)nc23)cc1	0	0	9	-2	152	2	nt
COc1ccc2c3c(n(C)c2c1)[C@@H](CO)N(Cc1ccc2c(c1)OCO2)CC31CCN(C(C)=O)CC1	0	nt	nt	nt	nt	nt	nt
CCOc1cccc(/C(O)=C2/C(=O)C(=O)N(Cc3cccnc3)C2c2ccco2)c1 (centres undefined)	nt	2	-1	2	328	1	nt
CN(C(=O)CSc1nnc(Nc2ccccc2F)s1)C1CCS(=O)(=O)C1 (centres undefined)	0	0	1	-3	180	-2	nt
CCN(CC(=O)Nc1ccc(NC(C)=O)cc1)C(=O)c1cc(C)on1	0	5	0	10*	222	0	1
O=[N+]([O-])c1ccc(N2CCOCC2)cc1O	0	-3	0	0	642	-4	nt
CN1CCN(C2CC(=O)N(Cc3ccc(N4CCCC4=O)cc3)C2=O)CC1 (centres undefined)	nt	-1	-1	11*	647	2	-3
Cc1ccc(CSCC(=O)N2CCN(c3ccc(F)cc3)CC2)cc1	nt	-1	1	12*	306	nt	0
CN1CCN(C(=S)NC(=O)c2ccco2)CC1	0	-2	0	11*	250	2	0
COc1ccc(OC)c(NC(=O)c2ccc(OC3CSC3)cc2)c1	0	-5	3	13*	407	15	-2
Cc1cc(C)n(-c2nc(NC(C)(C)C)nc(NC(C)(C)C)n2)n1	nt	-4	1	0	323	-12	nt
N#Cc1c(-c2ccccc2)c(-c2ccccc2)n(Cc2ccco2)c1NC(=O)c1cccs1	nt	-3	2	9.7*	238	3	-6
Cc1ccc(C)c(SCC(=O)NC2CCS(=O)(=O)C2)c1 (centres undefined)	0	0	0	12*	nt	-14	-4
O=C(Nc1ccc2oc(-c3cccnc3)nc2c1)c1ccc([N+](=O)[O-])o1	0	nt	nt	11*	nt	8	2
COc1ccc(/C=N/NC(=O)C2c3ccccc3-c3ccccc32)cc1	0	-2	0	27*	282	-2	0
CO[C@H]1CN(C)C(=O)c2ccc(NC(=O)Nc3cc(F)ccc3F)cc2OC[C@H](C)N(C(=O)c2cnccn2)C[C@H]1C	0	nt	nt	nt	nt	nt	nt
Cc1cccc(OCC(=O)NC2CCCCCC2)c1C	0	1	2	-5	413	11	nt
COc1cccc(CNC(=O)COC(=O)c2c(C)nn(-c3ccccc3)c2Cl)c1	0	-5	2	3	364	-6	nt
CCN1/C(=C/c2ccc3cccc(C)c3[n+]2CC)Sc2ccccc21	nt	-6	-4	1	i	13	nt
CCN(CC)C(=O)Cn1cc(C(=O)C(=O)N2CCN(c3ccccc3)CC2)c2ccccc21	0	-1	1	4	273	-12	nt
CC1=C(SCc2ccccc2)C(=O)c2ccccc2C1=O	0	nt	nt	1	nt	4	nt
O=C(C[C@H]1CC[C@@H](NC(=O)Nc2cc(F)ccc2F)[C@@H](CO)O1)Nc1ccccc1	0	nt	nt	nt	nt	nt	nt
Cc1c(Cl)sn(-c2ccc(Cl)cc2)c1=O	0	-5	1	66*	nt	5	61*
CC(=O)c1c(C)[nH]c(C(=O)COC(=O)COc2ccccc2F)c1C	0	1	3	12*	376	-11	-1
O=C(Nc1cc(S(=O)(=O)N2CCCCCC2)ccc1OCC(F)(F)F)c1ccc(=O)[nH]c1	7	2	-2	0	394	-5	nt
SMILES	XiGFP reactiv	MIN6 prolif	NTR1 agonist	V-ATPase pH	T cell HTS	Arrestin-AP2 inh	V-ATPase pH SP
COc1cccc(C(=O)Nc2ccc3c(c2)C(=O)N(C)C[C@H](OC)[C@H](C)CN(C(C)=O)[C@H](C)CO3)c1	0	nt	nt	nt	nt	nt	nt
CO[C@@H]1CN(C)C(=O)c2cc(NS(=O)(=O)c3ccccc3)ccc2OC[C@H](C)N(Cc2nccs2)C[C@H]1C	0	nt	nt	nt	nt	nt	nt
Cc1ccc(/C=N/NC(=O)c2nnn(-c3nonc3N)c2CSc2ccccc2)s1	0	-2	2	8.1*	544	7	-3
COCC(=O)Nc1ccc2c(c1)[C@@H]1C[C@@H](CC(=O)NCc3ccccn3)O[C@H](CO)[C@@H]1O2	0	nt	nt	nt	nt	nt	nt
Cc1ccc(C2=N/C(=C\c3c(C)nn(-c4ccccc4)c3N3CCCC3)C(=O)O2)cc1	0	-2	2	71*	150	-2	-6
Cc1nc2c(-c3ccc(F)cc3)c(C)nn2c(C)c1CCC(=O)N1CCN(c2ccccc2)CC1	0	-4	1	12*	469	19	2
O=C(Cc1c(Cl)cccc1Cl)OCC(=O)N1CCOCC1	0	-2	0	13*	154	3	3
CN(CC(=O)NC1CCCCC1)S(=O)(=O)c1ccc(Cl)cc1	nt	-2	0	11*	201	26	1
COc1ccccc1-c1cc(C(=O)NCCc2ccccc2)no1	nt	-2	0	13*	754	13	0
CN(CCC1CCOCC1)Cc1nc(Cc2ccccc2F)no1	0	-3	0	11*	352	10	-3
CC(C)NC(=O)N1CC2(C1)[C@H](c1ccccc1)[C@@H](CO)N2C(=O)c1ccccn1	0	nt	nt	nt	nt	nt	nt
CCOC(=O)NC(Nc1ccc(S(N)(=O)=O)cc1)(C(=O)OCC)C(F)(F)F (centres undefined)	nt	1	2	13*	246	29	2
Cn1cc(C(C[N+](=O)[O-])c2ccccc2)c2ccccc21 (centres undefined)	0	-4	4	-4	148	27	nt
CN(C)CCNC(=O)c1cccc(S(=O)(=O)Nc2ccc(F)cc2)c1	0	-2	-1	6.2*	196	43	1
COCC(=O)N1C[C@H](C)[C@@H](OC)CN(C)C(=O)c2ccc(NC(=O)c3ccc(F)cc3)cc2OC[C@H]1C	0	nt	nt	nt	nt	nt	nt
CCCC#Cc1cnc2c(c1)C(=O)N([C@H](C)CO)C[C@@H](C)[C@@H](CN(C)C(=O)CN1CCOCC1)O2	0	nt	nt	nt	nt	nt	nt
C[C@@H]1CN(C)C(=O)c2cccc(N)c2O[C@@H]1CN(C)C(=O)OC(C)(C)C	0	nt	nt	nt	nt	nt	nt
